Results as given in ChEMBL document CHEMBL2150981, “Discovery and optimization of benzotriazine di-N-oxides targeting replicating and nonreplicating Mycobacterium tuberculosis” (J Med Chem, 2012).
Converted amounts (≈) assume the structure as drawn.

Columns and labels:
Format in all cases: functional
[1] = test system: Mycobacterium tuberculosis; assay: Antitubercular activity against kanamycin-resistant Mycobacterium tuberculosis ATCC 35827 after 5 days by resazurin-based microplate assay; conditions: ATCC 35827, 120 h
Outline: (§1)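 Mid-log cultures grown in 7H9 with glycerol, Tween-80 and ADC. Compounds in DMSO were tested two-fold from […] against ~10^5 CFU/mL, 37°C for 5 d. Resazurin was then added for a further 2 d, and fluorescence read at ex 530/em 590 with visual confirmation. MIC was the lowest concentration inhibiting 90% of growth. Final DMSO 0.625%; two-fold variation taken as assay error.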

[2] = test system: Mycobacterium tuberculosis; assay: Antitubercular activity against streptomycin-resistant Mycobacterium tuberculosis ATCC 35820 after 5 days by resazurin-based microplate assay; conditions: ATCC 35820, 120 h; outline: as §1
[3] = test system: Mycobacterium tuberculosis; assay: Antitubercular activity against ethionamide-resistant Mycobacterium tuberculosis ATCC 35830 after 5 days by resazurin-based microplate assay; conditions: ATCC 35830, 120 h; outline: as §1
[4] = test system: Mycobacterium tuberculosis; assay: Antitubercular activity against isoniazid-resistant Mycobacterium tuberculosis ATCC 35822 after 5 days by resazurin-based microplate assay; conditions: ATCC 35822, 120 h; outline: as §1
[5] = test system: Mycobacterium tuberculosis; assay: Antitubercular activity against ethambutol-resistant Mycobacterium tuberculosis ATCC 35837 after 5 days by resazurin-based microplate assay; conditions: ATCC 35837, 120 h; outline: as §1

Row | Compound | MIC90 [1] | MIC90 [2] | MIC90 [3] | MIC90 [4] | MIC90 [5]
1 | CCNc1n[n+]([O-])c2ccccc2[n+]1[O-] | 1.2 µg/mL (≈ 5.82 µM) | 1.2 µg/mL (≈ 5.82 µM) | 1.2 µg/mL (≈ 5.82 µM) | 1.2 µg/mL (≈ 5.82 µM) | 1.2 µg/mL (≈ 5.82 µM)
2 | CC(C)(C)Nc1n[n+]([O-])c2ccccc2[n+]1[O-] | 2.5 µg/mL (≈ 10.7 µM) | 1.2 µg/mL (≈ 5.12 µM) | 1.2 µg/mL (≈ 5.12 µM) | 2.5 µg/mL (≈ 10.7 µM) | 2.5 µg/mL (≈ 10.7 µM)
3 | CCNc1n[n+]([O-])c2cccc(C)c2[n+]1[O-] | 0.62 µg/mL (≈ 2.82 µM) | 0.16 µg/mL (≈ 0.727 µM) | 0.31 µg/mL (≈ 1.41 µM) | 0.62 µg/mL (≈ 2.82 µM) | 0.62 µg/mL (≈ 2.82 µM)
4 | CCNc1n[n+]([O-])c2cc3c(cc2[n+]1[O-])CCC3 | 1.2 µg/mL (≈ 4.87 µM) | 0.63 µg/mL (≈ 2.56 µM) | 1.2 µg/mL (≈ 4.87 µM) | 1.2 µg/mL (≈ 4.87 µM) | 1.2 µg/mL (≈ 4.87 µM)
5 | [O-][n+]1nc(NC2CCC2)[n+]([O-])c2cc3c(cc21)CCC3 | 1.2 µg/mL (≈ 4.41 µM) | 0.31 µg/mL (≈ 1.14 µM) | 0.62 µg/mL (≈ 2.28 µM) | 1.2 µg/mL (≈ 4.41 µM) | 0.62 µg/mL (≈ 2.28 µM)
6 | CCNc1n[n+]([O-])c2cc(C)c(OC)cc2[n+]1[O-] | 1.2 µg/mL (≈ 4.8 µM) | 1.2 µg/mL (≈ 4.8 µM) | 1.2 µg/mL (≈ 4.8 µM) | 1.2 µg/mL (≈ 4.8 µM) | 1.2 µg/mL (≈ 4.8 µM)
7 | [O-][n+]1nc(N2CCCC2)[n+]([O-])c2ccccc21 | 0.31 µg/mL (≈ 1.33 µM) | 0.02 µg/mL (≈ 0.0861 µM) | 0.31 µg/mL (≈ 1.33 µM) | 0.31 µg/mL (≈ 1.33 µM) | 0.31 µg/mL (≈ 1.33 µM)
8 | [O-][n+]1nc(N2CCCC2)[n+]([O-])c2cc3c(cc21)CCC3 | 0.63 µg/mL (≈ 2.31 µM) | 0.16 µg/mL (≈ 0.588 µM) | 0.62 µg/mL (≈ 2.28 µM) | 0.31 µg/mL (≈ 1.14 µM) | 0.62 µg/mL (≈ 2.28 µM)
9 | [O-][n+]1nc(N2CCCCC2)[n+]([O-])c2cc3c(cc21)CCC3 | 0.31 µg/mL (≈ 1.08 µM) | 0.15 µg/mL (≈ 0.524 µM) | 0.31 µg/mL (≈ 1.08 µM) | 0.15 µg/mL (≈ 0.524 µM) | 0.31 µg/mL (≈ 1.08 µM)
10 | CN(C)c1n[n+]([O-])c2cc3c(cc2[n+]1[O-])CCC3 | 0.31 µg/mL (≈ 1.26 µM) | < 0.07 µg/mL | 0.15 µg/mL (≈ 0.609 µM) | < 0.07 µg/mL | 0.31 µg/mL (≈ 1.26 µM)
11 | CN(Cc1ccccc1)c1n[n+]([O-])c2cc3c(cc2[n+]1[O-])CCC3 | 0.15 µg/mL (≈ 0.465 µM) | < 0.07 µg/mL | 0.07 µg/mL (≈ 0.217 µM) | < 0.07 µg/mL | 0.15 µg/mL (≈ 0.465 µM)
12 | CN(CCc1ccccc1)c1n[n+]([O-])c2cc3c(cc2[n+]1[O-])CCC3 | 0.15 µg/mL (≈ 0.446 µM) | < 0.07 µg/mL | 0.15 µg/mL (≈ 0.446 µM) | 0.07 µg/mL (≈ 0.208 µM) | 0.31 µg/mL (≈ 0.922 µM)
13 | CC1CCCCN1c1n[n+]([O-])c2cc3c(cc2[n+]1[O-])CCC3 (stereo not given) | 0.62 µg/mL (≈ 2.06 µM) | 0.31 µg/mL (≈ 1.03 µM) | 0.31 µg/mL (≈ 1.03 µM) | 0.31 µg/mL (≈ 1.03 µM) | 0.62 µg/mL (≈ 2.06 µM)
